{
  "source": "ChEMBL document CHEMBL1158960",
  "about": "“Constituents of leguminous plants, XIII. New triterpenoid saponins from Wistaria brachybotrys” (J Nat Prod, 1991)",
  "format_in_all_cases": "cell-based",
  "key": {"Raji [1]": {"tested_on": "Raji", "experiment": "Inhibition of 12-O-tetradecanoylphorbol-13-acetate-induced EBV-early antigen activation in human Raji cells at 500 molar ratio after 48 hrs relative to TPA", "details": "human gammaherpesvirus 4", "how_it_was_run": "(§1)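 EBV-EA activation induced in Raji cells by TPA (20 ng = 32 pmol); test triterpenoid dosed as mol ratio to TPA. Results expressed relative to positive control set at 100%, averages of three determinations ± SD.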"}, "[2]": {"experiment": "Cytotoxicity against human Raji cells assessed as cell viability at 100 molar ratio", "details": "read-out: Activity", "how_it_was_run": "(§2)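 Raji cells exposed to TPA (20 ng = 32 pmol) together with test triterpenoid, dosed as mol ratio to TPA; viability of Raji cells recorded alongside EBV-EA assay, given as percentage.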"}, "Raji [3]": {"tested_on": "Raji", "experiment": "Inhibition of 12-O-tetradecanoylphorbol-13-acetate-induced EBV-early antigen activation in human Raji cells at 10 molar ratio after 48 hrs relative to TPA", "set-up": "scale not given: the % may be the effect or the level left", "details": "human gammaherpesvirus 4", "how_it_was_run": "as §1"}, "Raji [4]": {"tested_on": "Raji", "experiment": "Inhibition of 12-O-tetradecanoylphorbol-13-acetate-induced EBV-early antigen activation in human Raji cells at 100 molar ratio after 48 hrs relative to TPA", "set-up": "scale not given: the % may be the effect or the level left", "details": "human gammaherpesvirus 4", "how_it_was_run": "as §1"}, "[5]": {"experiment": "Cytotoxicity against human Raji cells assessed as cell viability at 1000 molar ratio", "details": "read-out: Activity", "how_it_was_run": "as §2"}, "[6]": {"experiment": "Cytotoxicity against human Raji cells assessed as cell viability at 500 molar ratio", "details": "read-out: Activity", "how_it_was_run": "as §2"}, "[7]": {"experiment": "Cytotoxicity against human Raji cells assessed as cell viability at 10 molar ratio", "details": "read-out: Activity", "how_it_was_run": "as §2"}, "Raji [8]": {"tested_on": "Raji", "experiment": "Inhibition of 12-O-tetradecanoylphorbol-13-acetate-induced EBV-early antigen activation in human Raji cells at 1000 molar ratio after 48 hrs relative to TPA", "set-up": "scale not given: the % may be the effect or the level left", "details": "human gammaherpesvirus 4", "how_it_was_run": "as §1"}},
  "data": [
    {"smiles": "COC(=O)[C@H]1O[C@@H](O[C@H]2CC[C@@]3(C)[C@@H](CC[C@]4(C)[C@@H]3CC=C3[C@@H]5C[C@@](C)(C(=O)OC)C[C@@H](OC(C)=O)[C@]5(C)CC[C@]34C)[C@@]2(C)CO)[C@H](O[C@@H]2OC[C@@H](O)[C@H](O)[C@H]2O[C@@H]2O[C@@H](C)[C@H](O)[C@@H](O)[C@H]2O)[C@@H](O)[C@@H]1O", "note": "[WISTARIASAPONIN G]", "values": [
      {"measurement": "EBV-EA activation remaining (% of TPA control)", "setting": "Raji [1]", "value": 15.4, "unit": "%"},
      {"measurement": "viability at 100 molar ratio", "setting": "[2]", "value": "> 80", "unit": "%"},
      {"measurement": "Activity", "setting": "Raji [3]", "value": 79.7, "unit": "%"},
      {"measurement": "Activity", "setting": "Raji [4]", "value": 62.6, "unit": "%"},
      {"measurement": "viability at 1000 molar ratio", "setting": "[5]", "value": 0, "unit": "%"},
      {"measurement": "viability at 500 molar ratio", "setting": "[6]", "value": 10, "unit": "%"},
      {"measurement": "viability at 10 molar ratio", "setting": "[7]", "value": "> 80", "unit": "%"}
    ]},
    {"smiles": "COC(=O)[C@H]1O[C@@H](O[C@H]2CC[C@@]3(C)[C@@H](CC[C@]4(C)[C@@H]3CC=C3[C@@H]5CC(C)(C)CC(=O)[C@]5(C)CC[C@]34C)[C@@]2(C)CO)[C@H](O[C@@H]2OC[C@@H](O)[C@H](O)[C@H]2O[C@@H]2O[C@@H](C)[C@H](O)[C@@H](O)[C@H]2O)[C@@H](O)[C@@H]1O", "note": "[WISTARIASAPONIN D]", "values": [
      {"measurement": "Activity", "setting": "Raji [8]", "value": 0, "unit": "%"},
      {"measurement": "EBV-EA activation remaining (% of TPA control)", "setting": "Raji [1]", "value": 51, "unit": "%"},
      {"measurement": "viability at 100 molar ratio", "setting": "[2]", "value": "> 80", "unit": "%"},
      {"measurement": "Activity", "setting": "Raji [3]", "value": 92.8, "unit": "%"},
      {"measurement": "Activity", "setting": "Raji [4]", "value": 86.1, "unit": "%"},
      {"measurement": "viability at 1000 molar ratio", "setting": "[5]", "value": 10, "unit": "%"},
      {"measurement": "viability at 500 molar ratio", "setting": "[6]", "value": "> 80", "unit": "%"},
      {"measurement": "viability at 10 molar ratio", "setting": "[7]", "value": "> 80", "unit": "%"}
    ]},
    {"smiles": "CC1(C)CC(=O)[C@]2(C)CC[C@]3(C)C(=CC[C@@H]4[C@@]5(C)CC[C@H](O)[C@](C)(CO)[C@@H]5CC[C@]43C)[C@@H]2C1", "note": "[SOYASAPOGENOL E]", "values": [
      {"measurement": "Activity", "setting": "Raji [8]", "value": 0, "unit": "%"},
      {"measurement": "EBV-EA activation remaining (% of TPA control)", "setting": "Raji [1]", "value": 0, "unit": "%"},
      {"measurement": "viability at 100 molar ratio", "setting": "[2]", "value": "> 80", "unit": "%"},
      {"measurement": "Activity", "setting": "Raji [3]", "value": 89.5, "unit": "%"},
      {"measurement": "Activity", "setting": "Raji [4]", "value": 43.9, "unit": "%"},
      {"measurement": "viability at 1000 molar ratio", "setting": "[5]", "value": "> 80", "unit": "%"},
      {"measurement": "viability at 500 molar ratio", "setting": "[6]", "value": "> 80", "unit": "%"},
      {"measurement": "viability at 10 molar ratio", "setting": "[7]", "value": "> 80", "unit": "%"}
    ]},
    {"smiles": "COC(=O)[C@H]1O[C@@H](O[C@H]2CC[C@@]3(C)[C@@H](CC[C@]4(C)[C@@H]3CC=C3[C@@H]5CC(C)(C)CC(=O)[C@]5(C)CC[C@]34C)[C@@]2(C)CO)[C@H](O[C@@H]2O[C@H](CO)[C@H](O)[C@H](O)[C@H]2O[C@@H]2O[C@@H](C)[C@H](O)[C@@H](O)[C@H]2O)[C@@H](O)[C@@H]1O", "note": "[DEHYDROSOYASAPONIN I]", "values": [
      {"measurement": "Activity", "setting": "Raji [8]", "value": 50.3, "unit": "%"},
      {"measurement": "EBV-EA activation remaining (% of TPA control)", "setting": "Raji [1]", "value": 67.8, "unit": "%"},
      {"measurement": "viability at 100 molar ratio", "setting": "[2]", "value": "> 80", "unit": "%"},
      {"measurement": "Activity", "setting": "Raji [3]", "value": 100, "unit": "%"},
      {"measurement": "Activity", "setting": "Raji [4]", "value": 88.5, "unit": "%"},
      {"measurement": "viability at 1000 molar ratio", "setting": "[5]", "value": 60, "unit": "%"},
      {"measurement": "viability at 500 molar ratio", "setting": "[6]", "value": "> 80", "unit": "%"},
      {"measurement": "viability at 10 molar ratio", "setting": "[7]", "value": "> 80", "unit": "%"}
    ]}
  ]
}
